# Laboratory results taken from ChEMBL document CHEMBL1132924, “Molecular determinants of MAO selectivity in a series of indolylmethylamine derivatives: biological activities, 3D-QSAR/CoMFA analysis, and computational simulation of ligand recognition” (J Med Chem, 2000).
# Assays:
# [1] = target: T1, Amine oxidase [flavin-containing] B (Rattus norvegicus, UniProt P19643); assay: (§1) Inhibitory activity against Monoamine oxidase B
# T1 sequence (P19643 whole entry): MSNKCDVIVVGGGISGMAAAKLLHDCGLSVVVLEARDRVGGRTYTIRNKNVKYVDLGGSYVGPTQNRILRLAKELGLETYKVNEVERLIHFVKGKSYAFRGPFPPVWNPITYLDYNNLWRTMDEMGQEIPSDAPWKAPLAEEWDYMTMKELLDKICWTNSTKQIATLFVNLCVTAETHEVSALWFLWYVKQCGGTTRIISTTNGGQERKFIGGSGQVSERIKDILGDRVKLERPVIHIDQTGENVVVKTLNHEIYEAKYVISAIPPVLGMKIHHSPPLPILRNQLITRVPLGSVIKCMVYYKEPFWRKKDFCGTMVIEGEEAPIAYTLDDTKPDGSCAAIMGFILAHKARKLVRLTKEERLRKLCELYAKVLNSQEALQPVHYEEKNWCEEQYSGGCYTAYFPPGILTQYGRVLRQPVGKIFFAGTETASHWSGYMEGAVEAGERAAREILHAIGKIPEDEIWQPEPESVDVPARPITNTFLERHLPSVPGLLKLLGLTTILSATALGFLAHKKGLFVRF
# How it was run: (§2)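 Enzyme is a mitochondrial fraction from livers of male Sprague-Dawley rats (200-250 g), homogenised in 50 mM potassium phosphate pH 7.2. Activity followed at 37 °C with 333 µM benzylamine, product appearance read at 250 nm. Ki for reversible complex formation came from direct fitting of progress curves recorded at varying inhibitor concentrations.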
# [2] = target: T2, Amine oxidase [flavin-containing] A (Rattus norvegicus, UniProt P21396); assay: (§3) Inhibitory activity against Monoamine oxidase A
# T2 sequence (P21396 whole entry): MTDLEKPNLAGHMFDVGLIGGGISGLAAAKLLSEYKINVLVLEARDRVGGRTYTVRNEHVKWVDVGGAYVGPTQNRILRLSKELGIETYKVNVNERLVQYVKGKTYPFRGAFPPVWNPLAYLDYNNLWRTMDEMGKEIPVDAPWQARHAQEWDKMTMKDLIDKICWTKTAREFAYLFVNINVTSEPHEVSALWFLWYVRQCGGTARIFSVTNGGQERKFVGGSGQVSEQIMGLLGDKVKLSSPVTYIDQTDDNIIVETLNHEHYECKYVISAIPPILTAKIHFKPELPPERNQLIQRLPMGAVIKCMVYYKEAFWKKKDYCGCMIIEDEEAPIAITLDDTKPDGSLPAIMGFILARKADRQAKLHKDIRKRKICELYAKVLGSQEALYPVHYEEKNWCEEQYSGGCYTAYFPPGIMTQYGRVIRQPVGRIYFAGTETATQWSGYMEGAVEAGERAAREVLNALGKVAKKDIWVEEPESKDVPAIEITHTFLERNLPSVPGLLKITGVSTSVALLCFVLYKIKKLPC
# How it was run: (§4)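 Rat liver mitochondrial fraction (male Sprague-Dawley, 200-250 g), homogenised in 50 mM potassium phosphate pH 7.2. Kynuramine 40 µM as substrate with MAO-B activity blocked beforehand by L-deprenyl, product read at 324 nm. Ki for reversible complex formation obtained by direct analysis of spectrophotometric reaction progress curves over varying inhibitor concentrations.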
# [3] = target: T1, Amine oxidase [flavin-containing] B; assay: as §1; how it was run: as §2; remark: listed apart in the source
# [4] = target: T2, Amine oxidase [flavin-containing] A; assay: as §3; how it was run: as §4; remark: listed apart in the source
Ki [1] [µM],Ki [2] [µM],Ki [3] [µM],Ki [4] [µM],SMILES
0.03,0.0015,0.0575,0.00151,C#CCN(C)Cc1cc2cc(OC)ccc2n1C
8.8,0.0057,–,0.00575,CC#CCN(C)Cc1cc2cc(O)ccc2n1C
476,160,–,158,C#CCN(C)Cc1cn(Cc2ccccc2)c2ccccc12
50,> 1000,–,–,CC#CCN(Cc1ccccc1)Cc1cc2ccccc2n1C
159,87,–,87.1,c1ccc(CNCc2cc3ccccc3[nH]2)cc1
60,10,–,10,C#CCN(Cc1ccccc1)Cc1cc2ccccc2n1C
438,133,–,132,CC(C)NCc1cn(Cc2ccccc2)c2ccccc12
429,262,–,263,CCNCc1cn(Cc2ccccc2)c2ccccc12
8.9,4,–,3.98,C#CCNCc1cc2cc(O)ccc2n1C
362,244,–,245,c1ccc(CNCc2cn(Cc3ccccc3)c3ccccc23)cc1
0.003,0.0003,–,0.000302,C#CCN(C)Cc1cc2ccccc2n1C
48,34,–,33.9,Cn1c(CNCc2ccccc2)cc2ccccc21
0.82,0.004,–,0.00398,C#CCN(C)Cc1cc2cc(O)ccc2n1C
3.83,0.24,–,0.24,C#CCNCc1cc2ccccc2n1C
0.03,0.0043,–,0.00427,CC#CCN(C)Cc1cc2ccccc2n1C
0.004,0.0008,–,0.000813,C#CCNCc1cc2cc(OC)ccc2n1C
338,167,–,166,CNCc1cn(Cc2ccccc2)c2ccccc12
0.37,0.0014,–,0.00141,CC#CCN(C)Cc1cc2cc(OC)ccc2n1C
260,> 1000,–,–,C#CCN(Cc1ccccc1)Cc1cn(Cc2ccccc2)c2ccccc12

SMILES,Ki [1] [µM],Ki [2] [µM],Ki [3] [µM],Ki [4] [µM]
CC#CCNCc1cc2cc(OCc3ccccc3)ccc2[nH]1,0.015,–,–,15.1
C#CCNCc1cc2cc(OCc3ccccc3)ccc2[nH]1,0.00075,0.79,–,–
